Measurements published in ChEMBL document CHEMBL4145598, “Discovery and Development of 8-Substituted Cycloberberine Derivatives as Novel Antibacterial Agents against MRSA” (ACS Med Chem Lett, 2018).
The source made the active and inactive calls. The rule behind the calls is not given here.

Tests used:
Staphylococcus aureus [1] = experiment: Antimicrobial activity against methicillin-sensitive Staphylococcus aureus isolate 13-17 after 18 hrs by agar dilution assay; type: functional; conditions: isolate 13-17, 18 h
Staphylococcus aureus [2] = experiment: Antimicrobial activity against methicillin-resistant Staphylococcus aureus isolate 12-13 after 18 hrs by agar dilution assay; type: functional; conditions: isolate 12-13, 18 h
Outline: (§1)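 Drug-resistant S. aureus (MRSA/VISA) panel. It includes ATCC reference strains and clinical isolates from patients in Chinese hospitals. MIC was determined by standard methods and reported in μg/mL, with levofloxacin as the reference drug.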

Staphylococcus aureus [3] = experiment: Antimicrobial activity against methicillin-resistant Staphylococcus aureus ATCC 33591 after 18 hrs by agar dilution assay; type: functional; conditions: ATCC 33591, 18 h; outline: as §1
Staphylococcus aureus [4] = experiment: Antimicrobial activity against vancomycin-intermediate Staphylococcus aureus ATCC 700698 after 18 hrs by agar dilution assay; type: functional; conditions: ATCC 700698, 18 h
Outline: (§2)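 MICs in μg/mL against drug-resistant S. aureus (MRSA/VISA) by standard methods, with levofloxacin as the reference drug. ATCC strains were used.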

Staphylococcus aureus [5] = experiment: Antimicrobial activity against methicillin-sensitive Staphylococcus aureus isolate 13-20 after 18 hrs by agar dilution assay; type: functional; conditions: isolate 13-20, 18 h
Staphylococcus aureus [6] = experiment: Antimicrobial activity against methicillin-sensitive Staphylococcus aureus isolate 13-21 after 18 hrs by agar dilution assay; type: functional; conditions: isolate 13-21, 18 h
Staphylococcus aureus [7] = experiment: Antimicrobial activity against methicillin-resistant Staphylococcus aureus isolate 12-3 after 18 hrs by agar dilution assay; type: functional; conditions: isolate 12-3, 18 h; outline: as §1
Staphylococcus aureus [8] = experiment: Antimicrobial activity against methicillin-sensitive Staphylococcus aureus ATCC 29213 after 18 hrs by agar dilution assay; type: functional; conditions: ATCC 29213, 18 h
Staphylococcus aureus [9] = experiment: Antimicrobial activity against methicillin-sensitive Staphylococcus aureus isolate 13-19 after 18 hrs by agar dilution assay; type: functional; conditions: isolate 13-19, 18 h
[10] = tested on: Staphylococcus epidermidis; experiment: Antimicrobial activity against methicillin-sensitive Staphylococcus epidermidis ATCC 12228 after 18 hrs by agar dilution assay; type: functional; conditions: ATCC 12228, 18 h
[11] = Cytotoxicity against human A549 cells assessed as decrease in cell viability after 24 hrs by MTT assay; type: cell-based
Outline: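 A549 cells were treated with compound at a series of concentrations for 24 h, and viability was read by MTT assay. Controls received 0.4% (v/v) DMSO. CC50 is given in μg/mL.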

Staphylococcus hominis = experiment: Antimicrobial activity against Staphylococcus hominis ATCC 35982 after 18 hrs by agar dilution assay; type: functional; conditions: ATCC 35982, 18 h
Staphylococcus aureus [12] = experiment: Antimicrobial activity against vancomycin-intermediate Staphylococcus aureus ATCC 700699 after 18 hrs by agar dilution assay; type: functional; conditions: ATCC 700699, 18 h; outline: as §2
Staphylococcus aureus [13] = experiment: Antimicrobial activity against methicillin-resistant Staphylococcus aureus ATCC-BAA-1708 after 18 hrs by agar dilution assay; type: functional; conditions: ATCC-BAA-1708, 18 h; outline: as §1
[14] = tested on: Staphylococcus epidermidis; experiment: Antimicrobial activity against methicillin-sensitive Staphylococcus epidermidis isolate 13-1 after 18 hrs by agar dilution assay; type: functional; conditions: isolate 13-1, 18 h
Staphylococcus aureus [15] = experiment: Antimicrobial activity against methicillin-resistant Staphylococcus aureus isolate 13-23 after 18 hrs by agar dilution assay; type: functional; conditions: isolate 13-23, 18 h; outline: as §1
Staphylococcus aureus [16] = experiment: Antimicrobial activity against methicillin-sensitive Staphylococcus aureus isolate 15 after 18 hrs by agar dilution assay; type: functional; conditions: isolate 15, 18 h
[17] = tested on: Staphylococcus saprophyticus; experiment: Antimicrobial activity against Staphylococcus saprophyticus ATCC 15305 after 18 hrs by agar dilution assay; type: functional; conditions: ATCC 15305, 18 h
Staphylococcus aureus [18] = experiment: Antimicrobial activity against methicillin-resistant Staphylococcus aureus isolate 13-18 after 18 hrs by agar dilution assay; type: functional; conditions: isolate 13-18, 18 h; outline: as §1
Staphylococcus aureus [19] = experiment: Antimicrobial activity against methicillin-resistant Staphylococcus aureus isolate 12-8 after 18 hrs by agar dilution assay; type: functional; conditions: isolate 12-8, 18 h; outline: as §1
Staphylococcus aureus [20] = experiment: Antimicrobial activity against methicillin-resistant Staphylococcus aureus isolate 12-16 after 18 hrs by agar dilution assay; type: functional; conditions: isolate 12-16, 18 h; outline: as §1
[21] = Stability in Sprague-Dawley rat blood assessed as parent compound remaining at […] after 420 mins by LC-MS/MS analysis; type: ADME, tissue-based; conditions: read-out: Stability
DNA = experiment: Binding affinity to Escherichia coli DH5-alpha supercoiled pET-32a DNA assessed as conversion of closed circular form to open circular form of DNA at 61.5 to 492 ug/ml after 4 hrs by agarose gel electrophoresis; type: nucleic-acid assay
Outline: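 Supercoiled pET-32a plasmid DNA was incubated with compound at increasing concentrations for 4 h at 37 °C under physiological conditions. DNA forms were resolved by agarose gel electrophoresis.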

SMILES | MIC (Staphylococcus aureus [1]) [µg/mL] | MIC (Staphylococcus aureus [2]) [µg/mL] | MIC (Staphylococcus aureus [3]) [µg/mL] | MIC (Staphylococcus aureus [4]) [µg/mL] | MIC (Staphylococcus aureus [5]) [µg/mL] | MIC (Staphylococcus aureus [6]) [µg/mL] | MIC (Staphylococcus aureus [7]) [µg/mL] | MIC (Staphylococcus aureus [8]) [µg/mL] | MIC (Staphylococcus aureus [9]) [µg/mL] | MIC [10] [µg/mL] | MIC (Staphylococcus hominis) [µg/mL] | MIC (Staphylococcus aureus [12]) [µg/mL] | MIC (Staphylococcus aureus [13]) [µg/mL] | MIC [14] [µg/mL] | MIC (Staphylococcus aureus [15]) [µg/mL] | MIC (Staphylococcus aureus [16]) [µg/mL] | MIC [17] [µg/mL] | MIC (Staphylococcus aureus [18]) [µg/mL] | MIC (Staphylococcus aureus [19]) [µg/mL] | MIC (Staphylococcus aureus [20]) [µg/mL] | further results
COc1ccc2c(c[n+]3c4c2ccc2c5c(cc(c24)CC3)OCO5)c1OC(C)=O.[Cl-] | 1 | 4 | 4 | 16 | 2 | 4 | 4 | 1 | 8 | 1 | 2 | 32 | 8 | 2 | 2 | 2 | 4 | 1 | 8 | 2 | CC50 at 24 h [11]: > 33.6 µg/mL
COc1ccc2c(c[n+]3c4c2ccc2c5c(cc(c24)CC3)OCO5)c1OCC(=O)C12CC3CC(CC(C3)C1)C2.[Br-] | 2 | 4 | 2 | 8 | 4 | 2 | 4 | 4 | 4 | 2 | 2 | 8 | 4 | 2 | 2 | 2 | 2 | 4 | 4 | 2 | remaining at 7 h [21]: 58%; CC50 at 24 h [11]: 2 µg/mL
COc1ccc2c(c[n+]3c4c2ccc2c5c(cc(c24)CC3)OCO5)c1NC(=O)c1csnn1.[Cl-] | 2 | 4 | 2 | 16 | 2 | 2 | 2 | 2 | 2 | 4 | 2 | 8 | 2 | 2 | 2 | 4 | 4 | 2 | 2 | 2 | remaining at 7 h [21]: 57.2%; CC50 at 24 h [11]: 16.1 µg/mL; Activity (DNA): Active
COc1cccc(C(=O)COc2c(OC)ccc3c2c[n+]2c4c3ccc3c5c(cc(c34)CC2)OCO5)c1.[Br-] | 4 | 8 | 4 | > 64 | 8 | 16 | 16 | 16 | 4 | 16 | 64 | > 64 | 64 | 8 | 16 | 32 | 8 | 4 | 16 | 8 | 
